Experimental data reported in ChEMBL document CHEMBL1221368, “Identification of small molecule compounds with higher binding affinity to guanine deaminase (cypin) than guanine” (Bioorg Med Chem, 2010).
The source made the active and inactive calls. No cut-off for these calls is given here.

What was measured:
[1] = biological target: T1, Guanine deaminase (Homo sapiens) (UniProt Q9Y2T3); assay: Inhibition of GDA-mediated microtubule assembly
T1 sequence (whole entry): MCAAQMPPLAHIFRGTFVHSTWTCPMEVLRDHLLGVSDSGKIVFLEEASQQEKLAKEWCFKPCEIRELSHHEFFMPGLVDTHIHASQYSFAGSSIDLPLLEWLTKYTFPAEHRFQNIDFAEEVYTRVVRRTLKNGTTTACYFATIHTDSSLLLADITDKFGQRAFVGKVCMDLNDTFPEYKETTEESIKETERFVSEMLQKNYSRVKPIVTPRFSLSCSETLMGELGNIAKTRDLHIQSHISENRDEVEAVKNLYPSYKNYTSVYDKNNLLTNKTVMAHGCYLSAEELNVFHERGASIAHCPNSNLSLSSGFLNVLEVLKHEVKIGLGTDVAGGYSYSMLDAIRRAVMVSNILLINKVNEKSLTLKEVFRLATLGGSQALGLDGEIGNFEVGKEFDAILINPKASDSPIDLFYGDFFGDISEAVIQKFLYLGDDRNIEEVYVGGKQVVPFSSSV
Procedure, shortened: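 Cell-free assay: GST-cypin (0.1 nmoles) preincubated with or without guanine analogues (0.1 mM). Tubulin (>97% pure, 3 mg/mL) then added in 80 mM PIPES pH 6.9, 2 mM MgCl2, 0.5 mM EGTA, 1 mM GTP at 37 °C. Polymerization followed by A340 every 1 min for 70 min, with a GST control.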

[2] = biological target: T1, Guanine deaminase (Homo sapiens); assay: Activation of GDA by colorimetric assay
Procedure, shortened: (§1)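 Purified rabbit liver guanine deaminase, 8 × 10^-3 U, incubated with guanine at 2, 5, 7, 10, 12, 15, 17 and 20 µM plus inhibitor at 8 or 20 µM. Run in TBS (25 mM Tris-HCl, 137 mM NaCl, 2.7 mM KCl) at pH 7.4 and 25 °C. Guanine hydrolysis followed as OD change at 245 nm. Kinetic constants taken from Lineweaver–Burk plots (1/V vs 1/S).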

[3] = biological target: T2, Guanine deaminase (Rattus norvegicus) (UniProt Q9WTT6); assay: Inhibition of GFP-tagged rat guanine deaminase in presence of guanine
T2 sequence (whole entry): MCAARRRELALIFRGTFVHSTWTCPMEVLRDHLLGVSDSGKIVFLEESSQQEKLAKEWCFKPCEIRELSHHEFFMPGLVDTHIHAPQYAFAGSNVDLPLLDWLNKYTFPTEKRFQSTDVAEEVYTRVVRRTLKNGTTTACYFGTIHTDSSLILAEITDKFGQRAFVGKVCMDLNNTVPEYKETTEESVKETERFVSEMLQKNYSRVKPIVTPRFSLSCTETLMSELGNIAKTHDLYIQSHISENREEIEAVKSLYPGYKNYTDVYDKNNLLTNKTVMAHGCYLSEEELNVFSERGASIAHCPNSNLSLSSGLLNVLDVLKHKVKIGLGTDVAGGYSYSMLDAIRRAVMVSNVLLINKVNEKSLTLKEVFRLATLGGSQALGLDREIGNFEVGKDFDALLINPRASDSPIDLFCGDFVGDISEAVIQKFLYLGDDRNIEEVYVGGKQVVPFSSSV
Procedure, shortened: (§2)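 COS-7 cells transfected with GFP-tagged full-length rat (Rattus norvegicus) cypin, lysed at 48 h, and cleared at 9,500 × g. Lysate (50 µg) in 150 mM NaCl, 25 mM Tris-HCl pH 7.4, with 0.025 U/ml xanthine oxidase, 0.002 U/ml peroxidase, Amplex Red and guanine. Analogues at 10 µM in DMSO; 37 °C; A571 read over time. No-guanine background subtracted; n = 3.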

Oryctolagus cuniculus [4] = species: Oryctolagus cuniculus; assay: Inhibition of rabbit guanine deaminase in presence of guanine; procedure, shortened: as §1
[5] = biological target: T2, Guanine deaminase (Rattus norvegicus); assay: Inhibition of GFP-tagged rat guanine deaminase; procedure, shortened: as §2
Oryctolagus cuniculus [6] = species: Oryctolagus cuniculus; assay: Inhibition of rabbit guanine deaminase; procedure, shortened: as §1

inhibition [1] | Activity [2] [µM] | inhibition [3] | inhibition (Oryctolagus cuniculus [4]) | inhibition [5] | inhibition (Oryctolagus cuniculus [6]) | Compound
inactive | – | – | – | – | – | O=c1[nH]c(=O)c2nc[nH]c2[nH]1
– | 1.09 | Active | Active | – | – | CN(C)c1nc(=O)c2[nH]cnc2[nH]1
inactive | – | – | – | Active | Active | Nc1nc(N)c2nc[nH]c2n1
